pIC50: −log10 of the molar value.
What was measured:
[1] = biological target: T1, Inhibitor of nuclear factor kappa-B kinase subunit beta (Homo sapiens, UniProt O14920); experiment: Inhibition of purified His-tagged IKK-beta after 15 mins
T1 sequence (O14920 whole entry): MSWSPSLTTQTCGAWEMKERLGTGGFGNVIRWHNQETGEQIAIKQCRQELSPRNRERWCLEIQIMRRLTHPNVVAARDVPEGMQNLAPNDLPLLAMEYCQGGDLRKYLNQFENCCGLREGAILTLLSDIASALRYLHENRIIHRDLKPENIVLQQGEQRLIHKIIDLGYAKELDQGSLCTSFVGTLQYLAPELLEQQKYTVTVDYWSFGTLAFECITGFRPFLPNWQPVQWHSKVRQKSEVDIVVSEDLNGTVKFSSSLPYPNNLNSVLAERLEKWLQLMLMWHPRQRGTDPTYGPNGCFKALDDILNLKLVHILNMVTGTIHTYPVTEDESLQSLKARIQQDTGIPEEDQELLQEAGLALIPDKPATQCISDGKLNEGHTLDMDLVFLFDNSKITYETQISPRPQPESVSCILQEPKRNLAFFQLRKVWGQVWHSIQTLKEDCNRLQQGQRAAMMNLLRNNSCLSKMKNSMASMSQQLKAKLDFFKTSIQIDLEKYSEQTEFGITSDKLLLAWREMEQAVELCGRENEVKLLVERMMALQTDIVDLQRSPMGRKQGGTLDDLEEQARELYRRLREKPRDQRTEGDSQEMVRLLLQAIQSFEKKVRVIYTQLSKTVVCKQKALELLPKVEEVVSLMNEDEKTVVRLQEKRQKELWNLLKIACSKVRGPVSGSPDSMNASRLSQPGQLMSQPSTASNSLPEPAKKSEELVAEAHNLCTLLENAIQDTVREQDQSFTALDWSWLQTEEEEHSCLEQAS

THP-1 = experiment: Antiinflammatory activity in human THP1 cells assessed as inhibition of LPS-induced TNFalpha production after 4 hrs by ELISA; assay type: functional, cell-based; details: THP-1, 4 h
In short: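 THP-1 cells primed 3–4 days with 100 nM calcitriol in RPMI-1640 containing 10% FBS, then cultured overnight without calcitriol. Resuspended in RPMI-1640 with 25 mM HEPES at 1.5×10^5 cells/mL. Compound and E. coli O111:B4 LPS added together, 4 h at 37 °C in 5% CO2. TNFα measured in the centrifuged supernatant by ELISA.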

[2] = biological target: T2, Inhibitor of nuclear factor kappa-B kinase subunit alpha (Homo sapiens, UniProt O15111); experiment: Inhibition of recombinant IKKalpha after 15 mins
T2 sequence (O15111 whole entry): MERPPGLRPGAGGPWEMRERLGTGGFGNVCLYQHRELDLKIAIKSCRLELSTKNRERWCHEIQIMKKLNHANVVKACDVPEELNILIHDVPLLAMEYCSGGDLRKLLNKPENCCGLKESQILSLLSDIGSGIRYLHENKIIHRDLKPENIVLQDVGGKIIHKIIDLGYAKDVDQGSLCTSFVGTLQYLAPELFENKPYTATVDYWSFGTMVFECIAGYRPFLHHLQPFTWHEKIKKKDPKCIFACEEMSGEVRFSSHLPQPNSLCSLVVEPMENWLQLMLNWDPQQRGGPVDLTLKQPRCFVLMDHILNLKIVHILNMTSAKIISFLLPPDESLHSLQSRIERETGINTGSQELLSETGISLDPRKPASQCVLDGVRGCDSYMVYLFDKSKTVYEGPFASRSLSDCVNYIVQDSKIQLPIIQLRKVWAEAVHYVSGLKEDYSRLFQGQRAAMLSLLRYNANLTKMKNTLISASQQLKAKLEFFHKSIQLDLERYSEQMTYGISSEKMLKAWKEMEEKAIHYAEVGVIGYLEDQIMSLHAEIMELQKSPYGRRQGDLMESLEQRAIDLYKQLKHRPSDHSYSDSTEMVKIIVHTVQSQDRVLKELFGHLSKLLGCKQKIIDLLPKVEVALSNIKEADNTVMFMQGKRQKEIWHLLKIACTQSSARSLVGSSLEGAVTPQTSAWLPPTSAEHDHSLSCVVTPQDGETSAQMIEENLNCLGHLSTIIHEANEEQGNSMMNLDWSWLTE

[3] = biological target: Cyclin-dependent kinase 2 (Homo sapiens, UniProt P24941); experiment: Inhibition of recombinant CDK2 after 15 mins
[4] = biological target: Glycogen synthase kinase-3 beta (Homo sapiens, UniProt P49841); experiment: Inhibition of recombinant GSK3-beta after 15 mins
In short: (§1)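 Each recombinant kinase was assayed with ATP at its own Km.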

[5] = biological target: Mitogen-activated protein kinase 10 (Homo sapiens, UniProt P53779); experiment: Inhibition of recombinant JNK3 after 15 mins; in short: as §1
[6] = biological target: Mitogen-activated protein kinase 14 (Homo sapiens, UniProt Q16539); experiment: Inhibition of recombinant p38alpha after 15 mins; in short: as §1
[7] = Apparent permeability of the compound at pH 7.4 by PAMPA method; assay type: ADME

Mitogen-activated protein kinase 14, sequence (Q16539 whole entry): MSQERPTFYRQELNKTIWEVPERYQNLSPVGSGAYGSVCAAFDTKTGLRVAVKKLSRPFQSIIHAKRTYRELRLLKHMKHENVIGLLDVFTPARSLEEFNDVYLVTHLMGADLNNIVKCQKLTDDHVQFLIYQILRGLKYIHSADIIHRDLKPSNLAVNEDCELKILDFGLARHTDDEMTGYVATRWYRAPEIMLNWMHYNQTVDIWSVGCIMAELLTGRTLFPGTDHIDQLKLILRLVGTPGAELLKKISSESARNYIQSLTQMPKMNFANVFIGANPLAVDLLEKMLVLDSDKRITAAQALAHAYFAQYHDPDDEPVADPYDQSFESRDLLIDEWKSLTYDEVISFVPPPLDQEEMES
Mitogen-activated protein kinase 10, sequence (P53779 whole entry): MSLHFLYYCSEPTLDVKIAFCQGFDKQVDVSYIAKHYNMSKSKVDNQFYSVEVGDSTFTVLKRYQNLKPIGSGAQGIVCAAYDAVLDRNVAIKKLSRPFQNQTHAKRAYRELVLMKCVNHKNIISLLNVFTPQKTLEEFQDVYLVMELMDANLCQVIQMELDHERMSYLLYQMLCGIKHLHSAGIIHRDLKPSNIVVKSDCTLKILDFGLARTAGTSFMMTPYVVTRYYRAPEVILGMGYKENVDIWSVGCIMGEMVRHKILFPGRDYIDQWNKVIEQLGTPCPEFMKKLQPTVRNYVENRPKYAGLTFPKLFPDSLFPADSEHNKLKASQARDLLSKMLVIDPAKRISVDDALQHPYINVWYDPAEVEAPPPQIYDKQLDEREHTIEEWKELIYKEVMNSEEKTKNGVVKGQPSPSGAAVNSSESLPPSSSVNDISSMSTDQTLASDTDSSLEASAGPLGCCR
Glycogen synthase kinase-3 beta, sequence (P49841 whole entry): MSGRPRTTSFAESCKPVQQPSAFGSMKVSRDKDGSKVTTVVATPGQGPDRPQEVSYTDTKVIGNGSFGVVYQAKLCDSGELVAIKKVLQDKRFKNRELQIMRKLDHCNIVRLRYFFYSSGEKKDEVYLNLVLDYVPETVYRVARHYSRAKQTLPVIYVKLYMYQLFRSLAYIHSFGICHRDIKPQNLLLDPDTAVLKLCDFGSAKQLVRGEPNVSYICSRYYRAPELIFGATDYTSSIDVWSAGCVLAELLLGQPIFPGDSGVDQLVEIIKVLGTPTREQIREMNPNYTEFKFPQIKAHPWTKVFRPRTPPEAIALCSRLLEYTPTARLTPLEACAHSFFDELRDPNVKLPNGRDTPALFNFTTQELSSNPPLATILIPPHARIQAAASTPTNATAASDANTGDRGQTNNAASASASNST

O=C(NC[C@H]1CCCN1)c1ccc(-c2cnc3ccc(NCC4CC4)nn23)cc1 showed a pIC50 [1] of 7.00 and a pIC50 (THP-1) of 5.80.
O=C(NC[C@@H]1CCCN1)c1ccc(-c2cnc3ccc(NCCCO)nn23)cc1 showed a pIC50 (THP-1) of under 4.52.
Work on O=C(NCCNc1ccccc1)c1ccc(-c2cnc3ccc(NCc4ccc(Cl)c(Cl)c4)nn23)cc1 yielded a pIC50 (THP-1) of under 4.52.
With O=C(NC[C@@H]1CCCN1)c1ccc(-c2cnc3ccc(NCCc4cnc[nH]4)nn23)cc1 the pIC50 [1] was 5.52 and the pIC50 (THP-1) was under 4.52.
O=C(NCCN1CCCCC1)c1ccc(-c2cnc3ccc(NCc4ccc(Cl)c(Cl)c4)nn23)cc1 showed a pIC50 (THP-1) of under 4.52.
With O=C(NC1CCNCC1)c1ccc(-c2cnc3ccc(NCc4ccc(Cl)c(Cl)c4)nn23)cc1 the pIC50 (THP-1) was 5.36.
Compound CNc1ccc2ncc(-c3ccc(C(=O)NC[C@@H]4CCCN4)cc3)n2n1 has a pIC50 (THP-1) of 4.54.
CCNC(=O)c1ccc(-c2cnc3ccc(NCc4ccc(Cl)c(Cl)c4)nn23)cc1 gave a pIC50 [1] of 4.57 and a pIC50 (THP-1) of 4.57.
With O=C(NC[C@@H]1CCCN1)c1ccc(-c2cnc3ccc(N4CCOCC4)nn23)cc1 the pIC50 [1] was under 4.52.
O=C(NC[C@@H]1CCCN1)c1ccc(-c2cnc3ccc(NCCCn4ccnc4)nn23)cc1 gave a pIC50 [1] of 6.42 and a pIC50 (THP-1) of under 4.52.
CCN1CCC[C@H]1CNC(=O)c1ccc(-c2cnc3ccc(NCC4CC4)nn23)cc1 gave a pIC50 (THP-1) of 6.31.
O=C(NC[C@@H]1CCCN1)c1ccc(-c2cnc3ccc(NC4CC4)nn23)cc1 gave a pIC50 (THP-1) of 5.49.
O=C(NC[C@@H]1CCCN1)c1ccc(-c2cnc3ccc(NCCO)nn23)cc1 showed a pIC50 (THP-1) of under 4.52.
CC(CN(C)C)NC(=O)c1ccc(-c2cnc3ccc(NCC4CC4)nn23)cc1 (configuration not stated) showed a pIC50 (THP-1) of 5.68.
NC(=O)c1ccc(-c2cnc3ccc(NCc4ccc(Cl)c(Cl)c4)nn23)cc1 gave a pIC50 (THP-1) of 5.77.
O=C(NC[C@@H]1CCCCN1)c1ccc(-c2cnc3ccc(NCC4CC4)nn23)cc1 showed a pIC50 (THP-1) of 5.82.
Work on CN(C)c1ccc2ncc(-c3ccc(C(=O)NC[C@@H]4CCCN4)cc3)n2n1 yielded a pIC50 (THP-1) of 4.70.
Compound CN1CCC[C@H]1CNC(=O)c1ccc(-c2cnc3ccc(NCC4CC4)nn23)cc1 has a pIC50 [1] of 6.96 and a pIC50 (THP-1) of 5.89.
In the case of CC(N)CNC(=O)c1ccc(-c2cnc3ccc(NCC4CC4)nn23)cc1 (configuration not stated), the pIC50 [1] was 6.51 and the pIC50 (THP-1) was 5.82.
O=C(NC[C@@H]1CCCN1)c1ccc(-c2cnc3ccc(NCc4cccc(Cl)c4)nn23)cc1 gave a pIC50 [1] of 6.72, a pIC50 (THP-1) of 5.57 and a pIC50 [2] of under 5.40. The pIC50 [3] was under 4.00, the pIC50 [4] was under 4.00 and the pIC50 [5] was 4.11. It also gave a pIC50 [6] of under 4.00 and a Papp [7] of under 2 ×10⁻⁶ cm/s.
With NCCCNC(=O)c1ccc(-c2cnc3ccc(NCc4ccc(Cl)c(Cl)c4)nn23)cc1 the pIC50 (THP-1) was 5.33.
With O=C(NCc1ccccn1)c1ccc(-c2cnc3ccc(NCc4ccc(Cl)c(Cl)c4)nn23)cc1 the pIC50 (THP-1) was under 4.52.
Compound O=C(NC[C@@H]1CCNC1)c1ccc(-c2cnc3ccc(NCc4ccc(Cl)c(Cl)c4)nn23)cc1 has a pIC50 [1] of 5.00 and a pIC50 (THP-1) of 4.77.
